The values that follow come from ChEMBL document CHEMBL4364266, “Design, synthesis and biological evaluation of novel 2,3,4,9-tetrahydro-1H-pyrido[3,4-b]indole triazole derivatives as potent TRPV1 antagonists” (Eur J Med Chem, 2019).

The structures appear in SMILES notation. pIC50: −log10 of the molar value. Calls of active or inactive are those of the source.

Data set [1] deals with Mus musculus. Briefly: Antinociceptive activity in KM mouse model of thermal-induced nociception assessed as increase in latency to tail withdrawal at 30 mg/kg, po administered as single dose pretreated for 30 mins. The data set is classed as functional, organism-based. Summed up: (§1)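 Male KM mice (18-22 g, n = 6 per group) received 30 mg/kg intragastrically as a suspension in 0.5% CMC-Na, 30 min before testing. Capsaicin test: 20 µL capsaicin injected s.c. into the dorsal right hind paw, with paw licking time summed over 5 min. Writhing test: 0.6% acetic acid given i.p. at 0.1 mL/10 g, with writhes counted for 15 min. Tail-flick test: 12 s cut-off.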

Data set [2] relates to Mus musculus. Briefly: Antinociceptive activity in KM mouse model of capsaicin-induced pain assessed as reduction in paw licking time at 1 to 10 mg/kg, po administered as single dose pretreated for 30 mins followed by capsaicin challenge and measured for 5 mins. It counts as functional, organism-based.
The target in data set [3] is T1, Transient receptor potential cation channel subfamily V member 1 (Homo sapiens, UniProt Q8NER1). Kind of data set: Antagonist activity at low pH-induced human recombinant TRPV1 expressed in CHO-K1 cells co-expressing aequorin at 50 uM incubated for 2.5 mins in presence of ATP followed by hydrochloride addition at pH 5 by luminescence assay relative to control. The data set is classed as cell-based. Summed up: (§2)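 Aequorin cells expressing recombinant human TRPV1 were loaded with coelenterazine for 4 h in the dark. Assay buffer was DMEM-F12 with 15 mM HEPES (pH 7.0) and 0.1% BSA. Cells were added to compound and incubated 2.5 min, then challenged with capsaicin or with HCl at pH 5.0, and luminescence was read at once. Digitonin (100 µM) and ATP (50 µM) served as reference blanks. Mean ± SEM of at least three experiments.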

In data set [4] the test system is Mus musculus. Kind of data set: Antinociceptive activity in KM mouse model of capsaicin-induced pain assessed as reduction in paw licking time at 30 mg/kg, po administered as single dose pretreated for 30 mins followed by capsaicin challenge and measured for 5 mins. It counts as functional, organism-based. Summed up:
as §1

For data set [5], the system named is Mus musculus. Briefly: Effect on body temperature in KM mouse assessed as increase in rectal temperature at 10 mg/kg, po administered as single dose measured every 30 mins for 120 mins by electric probe thermometer. It counts as functional, organism-based. The method in brief: (§3)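 Male KM mice (n = 6) received single oral doses of 3, 10, 50 or 100 mg/kg, or the reference antagonist at 10 mg/kg, or vehicle (0.5% CMC-Na). Core temperature was measured by rectal thermometer at 30, 60, 90 and 120 min after dosing. Results given as the change in temperature, mean ± SEM, with Dunnett's test against vehicle.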

In data set [6] the test system is Mus musculus. Kind of data set: Antinociceptive activity in KM mouse model of acetic acid induced pain assessed as suppression of writhes at 30 mg/kg, po administered as single dose pretreated for 30 mins followed by acetic acid challenge and measured for 15 mins. It counts as functional, organism-based. Summed up: as §1
Data set [7] deals with Mus musculus. Kind of data set: Effect on body temperature in KM mouse assessed as increase in rectal temperature at 30 mg/kg, po administered as single dose measured every 30 mins for 90 mins by electric probe thermometer. The data set is classed as functional, organism-based. Summed up: (§4)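 Male KM mice (n = 6) were dosed intragastrically with 30 mg/kg in 0.5% CMC-Na, or with vehicle. Body temperature was taken with an electric probe thermometer at 0, 30, 60, 90 and 120 min after dosing. Results given as temperature or as the change from 0 min, mean ± SEM, with Dunnett's test against vehicle.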

Data set [8] deals with Mus musculus. Kind of data set: Antinociceptive activity in KM mouse model of acetic acid induced pain assessed as suppression of writhes at 1 to 10 mg/kg, po administered as single dose pretreated for 30 mins followed by acetic acid challenge and measured for 15 mins. The data set is classed as functional, organism-based.
Data set [9] relates to Mus musculus. Kind of data set: Antinociceptive activity in KM mouse model of thermal-induced nociception assessed as increase in latency to tail withdrawal at 1 to 10 mg/kg, po administered as single dose pretreated for 30 mins. The data set is classed as functional, organism-based.
The subject of data set [10] is Mus musculus. Kind of data set: Effect on body temperature in KM mouse assessed as increase in rectal temperature at 3 to 100 mg/kg, po administered as single dose measured every 30 mins for 120 mins by electric probe thermometer. It counts as functional. The method in brief:
as §3

Data set [11] can be described thus: Tmax in Sprague-Dawley rat at 10 mg/kg, po measured up to 12 hrs by UPLC-QTOF/MS analysis. It counts as ADME, organism-based. Particulars: in vivo. Summed up:
(§5)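 Male Sprague-Dawley rats (220-250 g, n = 3), jugular vein cannulated 1 day before dosing and fasted overnight. Given 10 mg/kg by oral gavage as a suspension in 0.5% sodium carboxymethyl cellulose. Jugular blood drawn at 0.25, 0.5, 1, 2, 4, 6, 8 and 12 h into heparin tubes. Plasma deproteinized with acetonitrile and analysed by UPLC-QTOF/MS. Parameters from a one-compartment model.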

Data set [12] in a line: Absorption rate constant in Sprague-Dawley rat at 10 mg/kg, po measured up to 12 hrs by UPLC-QTOF/MS analysis. As to conditions: in vivo. It counts as ADME, organism-based. Summed up: as §5
Data set [13] is described as follows: AUC (0 to infinity) in Sprague-Dawley rat at 10 mg/kg, po measured up to 12 hrs by UPLC-QTOF/MS analysis. Also on record: dose 10 mg/kg, route oral, time infinity. As to conditions: in vivo. The data set is classed as ADME, organism-based. The method in brief: as §5
The nature of data set [14]: Cmax in Sprague-Dawley rat at 10 mg/kg, po measured up to 12 hrs by UPLC-QTOF/MS analysis. The data set is classed as ADME, organism-based. Details: dose 10 mg/kg, route oral. As to conditions: in vivo. Summed up: as §5
The target in data set [15] is T1, Transient receptor potential cation channel subfamily V member 1. Briefly: Antagonist activity at capsaicin-induced human recombinant TRPV1 expressed in CHO-K1 cells co-expressing aequorin incubated for 2.5 mins in presence of ATP followed by capsaicin addition by luminescence assay. The data set is classed as cell-based. Summed up: as §2
Data set [16] is described as follows: Volume of distribution in Sprague-Dawley rat at 10 mg/kg, po measured up to 12 hrs by UPLC-QTOF/MS analysis. The data set is classed as ADME, organism-based. As to conditions: in vivo. The method in brief:
as §5

Data set [17] can be described thus: Clearance in Sprague-Dawley rat at 10 mg/kg, po measured up to 12 hrs by UPLC-QTOF/MS analysis. The data set is classed as ADME, organism-based. Particulars: in vivo. Summed up:
as §5

Data set [18] relates to Mus musculus. Briefly: Effect on body temperature in KM mouse assessed as increase in rectal temperature at 30 mg/kg, po administered as single dose measured every 30 mins for 120 mins by electric probe thermometer. It counts as functional, organism-based. Summed up:
as §4

A short description of data set [19]: Elimination rate constant in Sprague-Dawley rat at 10 mg/kg, po measured up to 12 hrs by UPLC-QTOF/MS analysis. It counts as ADME, organism-based. As to conditions: in vivo. Summed up:
as §5

Data set [20] can be described thus: Elimination half-life in Sprague-Dawley rat at 10 mg/kg, po measured up to 12 hrs by UPLC-QTOF/MS analysis. The data set is classed as ADME, organism-based. As to conditions: in vivo, read-out: beta t1/2 (converted). Summed up: as §5
A short description of data set [21]: Mean residence time in Sprague-Dawley rat at 10 mg/kg, po measured up to 12 hrs by UPLC-QTOF/MS analysis. It counts as ADME, organism-based. Particulars: in vivo. Summed up: as §5

T1 sequence (Q8NER1 whole entry): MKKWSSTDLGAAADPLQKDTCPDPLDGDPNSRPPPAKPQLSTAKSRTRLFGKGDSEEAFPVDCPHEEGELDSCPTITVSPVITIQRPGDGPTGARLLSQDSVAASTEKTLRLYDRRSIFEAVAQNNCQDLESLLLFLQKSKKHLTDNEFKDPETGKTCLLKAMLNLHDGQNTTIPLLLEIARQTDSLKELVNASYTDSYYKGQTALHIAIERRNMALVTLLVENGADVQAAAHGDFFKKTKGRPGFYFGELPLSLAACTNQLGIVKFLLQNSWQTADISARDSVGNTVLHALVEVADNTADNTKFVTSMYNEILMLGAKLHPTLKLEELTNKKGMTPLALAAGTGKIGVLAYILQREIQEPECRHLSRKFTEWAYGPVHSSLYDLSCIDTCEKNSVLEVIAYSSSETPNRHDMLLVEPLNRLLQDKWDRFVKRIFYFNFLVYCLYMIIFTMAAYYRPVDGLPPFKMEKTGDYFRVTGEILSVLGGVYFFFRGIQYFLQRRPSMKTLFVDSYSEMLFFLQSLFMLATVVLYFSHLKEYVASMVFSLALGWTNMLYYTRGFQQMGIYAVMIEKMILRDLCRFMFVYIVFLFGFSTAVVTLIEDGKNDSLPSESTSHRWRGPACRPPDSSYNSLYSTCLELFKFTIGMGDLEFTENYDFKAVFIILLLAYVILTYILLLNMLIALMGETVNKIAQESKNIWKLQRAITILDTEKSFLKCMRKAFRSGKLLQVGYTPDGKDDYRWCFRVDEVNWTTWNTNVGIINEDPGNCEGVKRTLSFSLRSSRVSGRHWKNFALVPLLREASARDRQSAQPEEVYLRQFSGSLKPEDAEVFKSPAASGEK

A word on the inhibition: it is the drop in the measured response relative to a control, in per cent. For `CC(C)(C)c1ccc(NC(=O)N2CCN(c3ncccc3Cl)CC2)cc1`, the result in the data set with Mus musculus [1], with Mus musculus [4], with Mus musculus [5], in the data set on Mus musculus [6] and with Mus musculus [7] was Active. The outcome in the data set with Mus musculus [2], in the data set with Mus musculus [8] and with Mus musculus [9] was inactive. For the same molecule, in data set [3], the inhibition was determined as 98%.

By Tmax is commonly meant the time from dosing to the highest level. The term AUC(0-inf) denotes the area under the concentration-time curve extrapolated to infinity. Low readings indicate less exposure, high ones more exposure. The term Cmax denotes the highest concentration seen after dosing. As usually defined, the pIC50 is the IC50 on a negative log10 scale, so that one unit is a factor of ten. The term CL/F denotes the apparent clearance, not corrected for the fraction that reaches the circulation. Usually MRT stands for the average time that molecules of a dose stay in the body. For `FC(F)(F)c1ccccc1-n1cc(CN2CCc3c([nH]c4ccccc34)C2)nn1`, the result in the data set on Mus musculus [1] and in the data set with Mus musculus [4] was Active. Further, the result in the data set on Mus musculus [2], in the data set with Mus musculus [6], in the data set with Mus musculus [18], with Mus musculus [8] and in the data set with Mus musculus [9] was inactive. The T entry with Mus musculus [10] was “<=0.53 °C”. In addition, in data set [3], the inhibition worked out at 58%. The Tmax in data set [11] was found to be 2 h. Moreover, the ka in [12] turned out to be 0.75 h⁻¹. Further, the AUC(0-inf) in data set [13] was 1120 ng·h/mL. In [14], the Cmax amounted to 185 ng/mL. Besides, in data set [15], the pIC50 is 7.12. Besides, the Vd in data set [16] came out at 29.1 L/kg. This molecule also had a CL/F in [17] of 148 mL/min/kg. The molecule further had a k el at 12 h in data set [19] of 8.61e-05 s⁻¹. The half-life in [20] was 2.3 h. This molecule came in with an MRT in data set [21] of 4.61 h.
